According to ChEMBL document CHEMBL1123724, “A novel synthesis of colchicide and analogues from thiocolchicine and congeners: reevaluation of colchicide as a potential antitumor agent” (1987):

Experiments:
[1] = target: Tubulin beta chain (Bos taurus) (UniProt Q6B856); details: at 25 µM
Mus musculus [2] = test: In vivo antitumor activity against P388 mouse leukemia and minimum affective dose (MED) which produced a T/C greater than the threshold value of 125 was reported.; assay type: functional; details: read-out: MED
In short: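 P388 leukemia cells implanted intraperitoneally in mice. Drug given ip once daily for 9 days (QD1 × 9). T/C = median survival time of treated animals / median survival time of untreated controls × 100. Minimum effective dose is the lowest dose (mg/kg) giving T/C above the threshold of 125. Reported dose levels are those with the highest T/C.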

Mus musculus [3] = test: In vivo antitumor activity against P388 mouse leukemia expressed as T/C (median survival time of treated animals / median survival time of untreated controls x 100) at a dose of 0.5 mg/kg; assay type: functional
In short: (§1)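 P388 leukemia implanted ip in mice, with ip dosing on a QD1 × 9 schedule. Read-out is T/C = median survival of treated animals / median survival of untreated controls × 100. Activity requires duplicate tests giving T/C ≥120%.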

Mus musculus [4] = test: In vivo antitumor activity against P388 mouse leukemia expressed as T/C (median survival time of treated animals / median survival time of untreated controls x 100) at a dose of 0.18 mg/kg; assay type: functional
In short: as §1

Mus musculus [5] = test: In vivo antitumor activity against P388 mouse leukemia expressed as T/C (median survival time of treated animals / median survival time of untreated controls x 100) at a dose of 3.12 mg/kg; assay type: functional
In short: as §1

Mus musculus [6] = test: In vivo antitumor activity against P388 mouse leukemia expressed as T/C (median survival time of treated animals / median survival time of untreated controls x 100) at a dose of 0.32 mg/kg; assay type: functional
In short: as §1

Mus musculus [7] = test: In vivo antitumor activity against P388 mouse leukemia expressed as T/C (median survival time of treated animals / median survival time of untreated controls x 100) at a dose of 0.94 mg/kg; assay type: functional
In short: as §1

Mus musculus [8] = test: In vivo antitumor activity against P388 mouse leukemia expressed as T/C (median survival time of treated animals / median survival time of untreated controls x 100) at a dose of 12.5 mg/kg; assay type: functional
In short: as §1

Chain of Tubulin beta chain (Bos taurus) (Q6B856 whole entry): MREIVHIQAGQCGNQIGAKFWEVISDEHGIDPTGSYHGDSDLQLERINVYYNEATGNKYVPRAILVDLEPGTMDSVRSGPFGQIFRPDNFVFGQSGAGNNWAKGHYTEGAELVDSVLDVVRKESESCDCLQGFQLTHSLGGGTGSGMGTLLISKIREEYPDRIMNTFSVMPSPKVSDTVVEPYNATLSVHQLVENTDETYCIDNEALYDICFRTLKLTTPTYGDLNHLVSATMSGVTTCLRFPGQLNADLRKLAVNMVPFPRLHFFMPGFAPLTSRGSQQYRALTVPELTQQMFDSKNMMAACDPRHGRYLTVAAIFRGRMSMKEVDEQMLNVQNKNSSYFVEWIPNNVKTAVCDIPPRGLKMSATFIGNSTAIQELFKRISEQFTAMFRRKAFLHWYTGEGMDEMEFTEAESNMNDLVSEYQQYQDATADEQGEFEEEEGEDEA

| SMILES | Tubulin binding [1] [%] | minimal effective dose (Mus musculus [2]) [mg/kg] | further results |
| --- | --- | --- | --- |
| COc1cc2c(c(OC)c1O)-c1cccc(=O)cc1[C@@H](NC(C)=O)CC2 | 26 | – | – |
| COc1cc2c(c(O)c1OC)-c1cccc(=O)cc1[C@@H](NC(C)=O)CC2 | 0 | – | – |
| COc1c2c(cc3c1-c1cccc(=O)cc1[C@@H](NC(C)=O)CC3)OCO2 | 0 | – | – |
| COc1cc2c(c(OC)c1OC)-c1ccc(OC)c(=O)cc1[C@@H](NC(C)=O)CC2 [COLCHICINE] | – | 0.06 | T/C (Mus musculus [3]): 245 |
| COc1cc2c(c(OC)c1OC)-c1ccc(SC)c(=O)cc1[C@@H](NC(C)=O)CC2 [THIOCOLCHICINE] | – | 0.05 | T/C (Mus musculus [4]): 193 |
| COc1cc2c(c(OC(C)=O)c1OC)-c1cccc(=O)cc1[C@@H](NC(C)=O)CC2 | 0 | – | – |
| CCN(CC)c1ccc2c(cc1=O)[C@@H](NC(C)=O)CCc1cc(OC)c(OC)c(OC)c1-2 | – | 0.39 | T/C (Mus musculus [5]): 216 |
| CNc1ccc2c(cc1=O)[C@@H](NC(C)=O)CCc1cc(OC)c(OC)c(OC)c1-2 | – | 0.04 | T/C (Mus musculus [6]): 166 |
| COc1c2c(cc3c1-c1ccc(OC)c(=O)cc1[C@@H](NC(C)=O)CC3)OCO2 | – | > 0.4 | T/C (Mus musculus [7]): 166 |
| COc1cc2c(c(OC)c1OC)-c1ccc(SCc3ccccc3)c(=O)cc1[C@@H](NC(C)=O)CC2 | – | 3.12 | T/C (Mus musculus [8]): 214 |
